Here are results for 3 compounds from publication PMC3019337 (ChemMedChem, 2010).

Holding throughout (assay): stopped-flow CO2 hydration assay
Holding throughout (assay type): biochemical

For one experiment, the target named is hCA VI (Homo sapiens, UniProt P23280). The gist of the method: (§1)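 Enzyme-catalysed CO2 hydration was followed by stopped-flow at 557 nm with 0.2 mM phenol red in 20 mM HEPES pH 7.5 and 20 mM Na2SO4. Initial rates were taken over 10–100 s at five CO2 levels (1.7–17 mM). Enzyme was preincubated 15 min at room temperature with six inhibitor concentrations (100 µM–0.1 nM). Uncatalysed rate was subtracted; Ki came from nonlinear least squares, mean of ≥3 determinations.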

The target of the next experiment is hCA VB (Homo sapiens, UniProt Q9Y2D0). The method, boiled down:
as §1

The target in another experiment is hCA VA (Homo sapiens, UniProt P35218). The method, boiled down: as §1
The next experiment deals with T1, mCA XV (Mus musculus, UniProt Q99N23).
T1 sequence (Q99N23 19-324): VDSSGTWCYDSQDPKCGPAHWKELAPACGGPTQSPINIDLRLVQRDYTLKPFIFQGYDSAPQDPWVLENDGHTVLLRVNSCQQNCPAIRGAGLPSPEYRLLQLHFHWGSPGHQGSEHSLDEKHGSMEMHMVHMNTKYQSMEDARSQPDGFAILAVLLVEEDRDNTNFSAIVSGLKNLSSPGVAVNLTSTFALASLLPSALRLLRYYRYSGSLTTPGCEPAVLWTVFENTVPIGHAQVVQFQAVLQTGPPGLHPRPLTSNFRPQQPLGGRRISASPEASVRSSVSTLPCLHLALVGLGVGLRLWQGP
The method, boiled down:
as §1

A further experiment deals with hCA IX (Homo sapiens, UniProt Q16790). The method, boiled down:
as §1

In the next experiment the target is hCA XII (Homo sapiens, UniProt O43570). The gist of the method: as §1
The target in another experiment is hCA XIII (Homo sapiens, UniProt Q8N1Q1). The method, boiled down:
as §1

The next experiment deals with hCA I (Homo sapiens, UniProt P00915). The gist of the method: as §1
The target in another experiment is hCA IV (Homo sapiens, UniProt P22748). The gist of the method:
as §1

Another experiment concerns the target hCA III (Homo sapiens, UniProt P07451). The method, boiled down:
as §1

For the next experiment, the target named is hCA VII (Homo sapiens, UniProt P43166). The method, boiled down:
as §1

The target in a further experiment is hCA II (Homo sapiens, UniProt P00918). The gist of the method:
as §1

Chain of hCA I (P00915 2-261): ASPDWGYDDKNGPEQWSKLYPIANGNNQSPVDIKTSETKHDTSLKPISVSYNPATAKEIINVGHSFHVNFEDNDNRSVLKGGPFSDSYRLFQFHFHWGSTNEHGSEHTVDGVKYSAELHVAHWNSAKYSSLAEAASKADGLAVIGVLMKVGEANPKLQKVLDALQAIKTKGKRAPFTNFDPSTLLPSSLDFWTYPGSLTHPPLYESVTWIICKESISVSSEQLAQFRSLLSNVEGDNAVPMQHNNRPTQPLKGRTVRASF
Chain of hCA IV (P22748 19-284): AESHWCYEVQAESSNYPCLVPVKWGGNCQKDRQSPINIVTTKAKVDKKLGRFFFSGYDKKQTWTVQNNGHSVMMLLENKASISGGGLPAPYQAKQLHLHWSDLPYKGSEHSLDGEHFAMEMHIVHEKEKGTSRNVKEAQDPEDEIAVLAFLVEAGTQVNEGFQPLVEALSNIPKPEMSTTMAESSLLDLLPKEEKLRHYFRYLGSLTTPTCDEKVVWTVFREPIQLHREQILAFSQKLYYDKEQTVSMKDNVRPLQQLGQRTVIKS
Chain of hCA VII (P43166 whole entry): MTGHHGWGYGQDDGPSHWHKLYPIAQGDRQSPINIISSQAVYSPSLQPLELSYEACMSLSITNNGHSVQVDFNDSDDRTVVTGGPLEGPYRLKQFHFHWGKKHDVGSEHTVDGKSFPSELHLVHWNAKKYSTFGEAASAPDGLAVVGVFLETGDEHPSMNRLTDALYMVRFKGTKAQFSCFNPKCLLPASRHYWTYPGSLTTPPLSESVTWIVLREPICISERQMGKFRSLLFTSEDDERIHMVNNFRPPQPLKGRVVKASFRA
Chain of hCA XIII (Q8N1Q1 whole entry): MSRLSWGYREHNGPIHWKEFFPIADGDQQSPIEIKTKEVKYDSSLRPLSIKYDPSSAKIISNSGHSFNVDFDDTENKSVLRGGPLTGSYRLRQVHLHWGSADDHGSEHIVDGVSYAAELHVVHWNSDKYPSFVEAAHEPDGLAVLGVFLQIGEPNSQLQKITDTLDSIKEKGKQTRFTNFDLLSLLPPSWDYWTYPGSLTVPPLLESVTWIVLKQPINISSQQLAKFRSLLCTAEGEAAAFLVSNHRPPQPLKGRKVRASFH
Chain of hCA III (P07451 2-260): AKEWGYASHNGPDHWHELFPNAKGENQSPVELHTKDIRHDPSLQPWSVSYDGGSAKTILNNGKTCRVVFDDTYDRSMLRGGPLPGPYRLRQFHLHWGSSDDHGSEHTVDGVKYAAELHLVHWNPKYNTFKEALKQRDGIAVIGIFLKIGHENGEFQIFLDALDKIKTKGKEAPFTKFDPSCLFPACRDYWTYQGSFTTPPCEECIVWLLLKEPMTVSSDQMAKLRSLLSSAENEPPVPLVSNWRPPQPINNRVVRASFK
Chain of hCA VB (Q9Y2D0 34-317): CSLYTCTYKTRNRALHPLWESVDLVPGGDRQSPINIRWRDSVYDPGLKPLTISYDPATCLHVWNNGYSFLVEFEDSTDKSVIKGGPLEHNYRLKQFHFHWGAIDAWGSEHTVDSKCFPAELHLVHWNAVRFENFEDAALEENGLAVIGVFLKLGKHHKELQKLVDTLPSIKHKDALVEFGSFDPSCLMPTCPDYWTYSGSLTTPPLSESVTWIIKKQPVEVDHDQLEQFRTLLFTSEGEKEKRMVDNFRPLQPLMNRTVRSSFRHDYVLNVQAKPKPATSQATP
Chain of hCA XII (O43570 25-354): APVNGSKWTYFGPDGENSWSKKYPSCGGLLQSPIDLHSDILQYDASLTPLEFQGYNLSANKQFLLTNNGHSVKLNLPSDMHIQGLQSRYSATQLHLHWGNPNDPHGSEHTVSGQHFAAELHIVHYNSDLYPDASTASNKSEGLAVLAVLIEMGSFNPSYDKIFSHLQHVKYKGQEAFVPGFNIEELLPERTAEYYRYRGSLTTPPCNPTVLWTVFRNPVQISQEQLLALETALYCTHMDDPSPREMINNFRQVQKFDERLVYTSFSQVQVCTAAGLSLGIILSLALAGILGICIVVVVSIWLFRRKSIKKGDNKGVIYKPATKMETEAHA
Chain of hCA VI (P23280 18-308): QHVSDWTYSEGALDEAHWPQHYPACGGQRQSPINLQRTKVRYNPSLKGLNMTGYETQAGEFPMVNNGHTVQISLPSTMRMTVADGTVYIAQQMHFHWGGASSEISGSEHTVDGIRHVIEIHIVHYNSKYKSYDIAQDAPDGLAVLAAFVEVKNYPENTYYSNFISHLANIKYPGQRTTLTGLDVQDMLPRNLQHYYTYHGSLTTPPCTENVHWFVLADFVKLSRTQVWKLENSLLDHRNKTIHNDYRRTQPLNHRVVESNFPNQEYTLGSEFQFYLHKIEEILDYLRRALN
Chain of hCA VA (P35218 39-305): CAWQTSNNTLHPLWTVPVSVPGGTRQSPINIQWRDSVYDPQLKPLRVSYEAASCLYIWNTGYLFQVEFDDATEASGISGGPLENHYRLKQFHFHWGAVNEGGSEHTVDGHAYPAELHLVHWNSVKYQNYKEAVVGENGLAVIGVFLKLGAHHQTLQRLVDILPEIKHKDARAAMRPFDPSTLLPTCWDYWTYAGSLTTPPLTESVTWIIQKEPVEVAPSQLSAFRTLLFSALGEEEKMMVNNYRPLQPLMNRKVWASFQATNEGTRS

What is called Ki is a dissociation constant, usually derived from enzyme kinetics or from competition with a known ligand. Low values mean a stronger hold on the target, high ones a looser hold on the target. Regarding `Cc1occc(=O)c1O` [compound 1, maltol], the Ki on hCA VI was 3.5 µM; on hCA VB, 4.3 µM; at hCA VA it was 4.6 µM; on mCA XV, 2.8 µM; at hCA IX, 9.5 µM; on hCA XII, 4 µM. Besides, the Ki amounted to 10.4 µM at hCA XIII; 9.1 µM at hCA I; 4.3 µM on hCA IV; 9.5 µM on hCA III; 3.4 µM on hCA VII; 3.6 µM at hCA II.

`Cc1occc(=S)c1O` [compound 2, thiomaltol]: the Ki at hCA VI is 3.2 µM; at hCA VB, 4 µM; at hCA VA it was 4.2 µM; on hCA IX it was 10 µM; on hCA XII, 4.5 µM; at hCA XIII, 10.4 µM. Further, the Ki on hCA I is 8.3 µM; at hCA IV, 4.6 µM; on hCA III, 8.4 µM; on hCA VII, 3.6 µM; at hCA II, 4 µM.

Take `On1ccccc1=S` [compound 4, 1,2-HOPTO]: the Ki is 3.6 µM on hCA VI; 3.8 µM on hCA VB; 4 µM on hCA VA; 4.7 µM at mCA XV; 9.2 µM at hCA IX; 4.8 µM on hCA XII. Moreover, the Ki was determined as 10.8 µM on hCA XIII; 9.4 µM on hCA I; 4.4 µM on hCA IV; 7.5 µM at hCA III; 3.6 µM at hCA VII; 4.1 µM at hCA II.
